Bioassay records deposited in PubChem by several laboratories.
In the library only some 1% were active in any assay of this set; here they are far more common.
PDI inh: inhibitors of human protein disulfide isomerase; 350,000 compounds, 0.052% hits; PDI insulin aggregation turbidity, A650, 90 min; inhibition, % at 10 µM; AID 588391;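 active means mean inhibition across replicates of 30% or more, whatever share of single replicates reach that level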
Target sequence (P07237 whole entry, looked up): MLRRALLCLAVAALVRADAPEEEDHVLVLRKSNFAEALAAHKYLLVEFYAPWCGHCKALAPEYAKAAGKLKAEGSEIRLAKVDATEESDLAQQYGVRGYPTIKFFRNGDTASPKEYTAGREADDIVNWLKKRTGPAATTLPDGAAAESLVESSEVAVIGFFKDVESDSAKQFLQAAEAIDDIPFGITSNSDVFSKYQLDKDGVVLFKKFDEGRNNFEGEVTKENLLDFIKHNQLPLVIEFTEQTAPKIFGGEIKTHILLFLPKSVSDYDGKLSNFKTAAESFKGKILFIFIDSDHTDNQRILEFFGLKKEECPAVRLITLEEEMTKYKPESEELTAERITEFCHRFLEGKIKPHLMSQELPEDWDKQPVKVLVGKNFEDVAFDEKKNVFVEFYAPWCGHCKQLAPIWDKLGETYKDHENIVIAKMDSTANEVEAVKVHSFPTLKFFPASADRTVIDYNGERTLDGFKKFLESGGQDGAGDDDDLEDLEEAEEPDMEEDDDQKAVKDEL
PvdQ inh: P. aeruginosa PvdQ acylase inhibition | inhibition, % at 10 µM | AID 488965 | 340,000 compounds, 0.063% hits | purified PvdQ acylase, fluorescence plate reader; in the data active means inhibition above about 30%, passing the limit was not always enough;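 further: 0% = vehicle neutral wells and 100% = reference inhibitor wells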
PglD DTNB: blocks C. jejuni PglD acetyltransferase activity. purified PglD enzyme, DTNB colorimetric CoA detection. inhibition, % at 12.5 µM. 360,000 compounds, 0.098% hits; in the data active means inhibition above about 16%, passing the limit was not always enough
ERp5 inh: inhibitors of human ERp5. 350,000 compounds, 0.05% hits. ERp5 insulin aggregation, absorbance 650 nm, 90 min. Q15084. AID 651711. inhibition, % at 9.99 µM;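 active means mean replicate inhibition above about 25%, with every replicate also reaching it, limit read from the data, passing the limit was not always enough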
IMP-1 inh: inhibitors of Pseudomonas aeruginosa IMP-1 metallo-beta-lactamase; 290,000 compounds, 0.45% hits; purified IMP-1, nitrocefin hydrolysis, epi-absorbance fluorescence; inhibition, % at 5.6 µM;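 active means inhibition above the mean plus 3 SD of all compounds in the same screening run, cut at about 4.5% in these data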;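 further: 0% = IMP-1 with DMSO and 100% = DMSO wells lacking enzyme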
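System: Purified IMP-1 | Read-out basis: Percent enzyme inhibition | Controls: IMP-1 with DMSO as 0%, enzyme-free DMSO as 100% | Replicates: One well per compound | Doses: 5.6 µM nominal single concentration | Detection: Epi-absorbance fluorescence, 480 nm excitation, 530 nm emission | Incubation: 25 °C, 15 min preincubation, 25 min reaction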
VIM-2 inhibitor: blocks Pseudomonas aeruginosa VIM-2 metallo-beta-lactamase; purified VIM-2, nitrocefin hydrolysis, epi-absorbance fluorescence; inhibition, % at 5.6 µM; 290,000 compounds, 0.89% hits;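 active means inhibition above the mean of all tested compounds plus 3 SD, cutoff set per screening run, cut at about 7.5% in these data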;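 further: red hydrolysis product quenches plate fluorescence so inhibitors raise well fluorescence; 0% = enzyme with DMSO and 100% = DMSO without enzyme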
* = called active by the depositor.

For COc1ccc(S(=O)(=O)N(C)C(C)CCc2ccco2)cc1 (stereo unspecified) the results were PDI inh 10, PvdQ inh -12, PglD DTNB -2, ERp5 inh -1, IMP-1 inh 4.9* and VIM-2 inhibitor 4.
`CN1CCN(C(=O)C[C@H]2CC[C@H]3[C@@H](COC[C@H](O)CN3Cc3ccc(Oc4ccccc4)cc3)O2)CC1` gave PglD DTNB 0 and ERp5 inh 4.
C/C(CCC(C)C)=N\NS(=O)(=O)c1ccc(C)c([N+](=O)[O-])c1 was read as PDI inh -5, PvdQ inh -5, PglD DTNB -4, ERp5 inh 5, IMP-1 inh -4 and VIM-2 inhibitor -4.
For C[C@H]1CN([C@@H](C)CO)C(=O)Cc2cc(NC(=O)CCCN(C)C)ccc2O[C@@H]1CN(C)S(=O)(=O)c1cn(C)cn1 the results were PglD DTNB 1 and ERp5 inh -10.
`CCOC(=O)c1sc(NC(=O)c2ccoc2C)c(C(N)=O)c1C` gave PDI inh 0, PvdQ inh -17, PglD DTNB -4, ERp5 inh -1, IMP-1 inh 0 and VIM-2 inhibitor 8.0*.
Screening O=C1C=CC2(C=C1)O[C@H](Cc1ccccc1)[C@@H](Cc1ccccc1)O2 returned PDI inh 44*, PvdQ inh -12 and ERp5 inh 3.
`CCOC(CNC(=O)c1cccn2c(=O)c3c(C)c(C)sc3nc12)OCC` gave PDI inh -1, PvdQ inh -23, PglD DTNB 3, ERp5 inh 3, IMP-1 inh -2 and VIM-2 inhibitor 10*.
For CCN(CC(=O)Nc1ccc2c(c1)OCCO2)C(=O)CC1CCCC1 the results were PDI inh 33*, PvdQ inh -6, PglD DTNB -1, IMP-1 inh 2 and VIM-2 inhibitor -1.
Screening Cc1nn(C)c(C)c1N1C(=O)c2cccc3c(Br)ccc(c23)C1=O returned PDI inh -2, PvdQ inh 1, PglD DTNB 4, IMP-1 inh 1 and VIM-2 inhibitor 1.
For COc1ccc(CCNc2nc(C)nc3c2oc2ccccc23)cc1OC the results were PDI inh -3, PvdQ inh 1, IMP-1 inh -3 and VIM-2 inhibitor 5.
For CCN1C(=O)c2cccc3c(S(=O)(=O)NCc4ccccc4)ccc1c23 the results were PDI inh 1, PvdQ inh 10, PglD DTNB 2 and ERp5 inh -9.
For Cc1ncc(CN2CCN(Cc3ccc(F)cc3)C(CCO)C2)s1 (stereo unspecified) the results were PDI inh -1, PvdQ inh 39*, PglD DTNB -3, ERp5 inh 1, IMP-1 inh -2 and VIM-2 inhibitor -1.
`O=C(NCCCn1ccnc1)/C(=C/c1ccccc1)NC(=O)c1ccccc1` gave PDI inh 2, PvdQ inh -4, ERp5 inh 2, IMP-1 inh -5 and VIM-2 inhibitor -4.
`CC(=O)Nc1cccc(NC(=O)c2cc(-c3cccnc3)nc3ccc(Br)cc23)c1` gave PDI inh 5, PvdQ inh -1, PglD DTNB 2, ERp5 inh 6, IMP-1 inh 5.2* and VIM-2 inhibitor 0.
Screening Cc1cc(Nc2ccc(Br)c(C)c2)n2nc(C)nc2n1 returned PvdQ inh 11, PglD DTNB 1, ERp5 inh 1, IMP-1 inh -4 and VIM-2 inhibitor 10*.
`CCCCN(CC)CCNC(=O)c1ccc2c(Cl)c3c(nc2c1)CCC3` gave PDI inh 1, PvdQ inh 6, PglD DTNB 3, ERp5 inh 0, IMP-1 inh -3 and VIM-2 inhibitor 6.
Cc1ccccc1C(=O)NC1CCN(C(=O)N(c2ccccc2)c2ccccc2)CC1 was read as PDI inh 14, PvdQ inh -5, PglD DTNB 3, IMP-1 inh 4.6* and VIM-2 inhibitor 0.
For Cc1ccc(-c2ccc(C(=O)Nc3ccccc3)o2)c2ccccc12 the results were PDI inh 0, PvdQ inh -11, PglD DTNB -2, ERp5 inh 6, IMP-1 inh 2 and VIM-2 inhibitor -1.
`CCCCS(=O)(=O)N1CCCC(C(=O)Oc2ccc(Cl)cc2)C1` (stereo unspecified) gave PDI inh -5, PvdQ inh 0, PglD DTNB -6, ERp5 inh -7, IMP-1 inh 6.0* and VIM-2 inhibitor -3.
